Data set [1] relates to HEK293. Briefly: Drug uptake in human HEK293 cells assessed as localization measured at 3 mins of incubation by FM 1-43 dye-microscopy. In kind it is ADME, cell-based. As to conditions: hek293, 0.05 h.
The test system of data set [2] is HEK293. Briefly: Drug uptake in human HEK293 cells assessed as localization at cell surface measured after 90 mins of incubation by FM 1-43 dye-microscopy. In kind it is ADME, cell-based. In short, it runs like this:
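Ligands were Cy5-labelled through a triarginine linker and incubated with cells for 90 min. The membrane probe FM 1-43 was added two minutes before image acquisition. Membrane localization was assessed by epifluorescence microscopy.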

Data set [3] concerns the target T1, Melanocortin receptor 4 (Homo sapiens, UniProt P32245). Put plainly: Inhibition of human MC4R expressed in HEK293 cells assessed as cAMP accumulation by chemiluminescent immunoassay. It is filed as functional, cell-based. For orientation: cAMP levels reflect the balance of adenylyl cyclase and phosphodiesterase activity.
The test system of data set [4] is HEK293. Briefly: Cytotoxicity against human HEK293 cells assessed as cell viability at 10 uM upto 2 days. It is filed as cell-based. As to conditions: hek293, 48 h. In short, it runs like this:
(§1)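 Cell viability was measured at three concentrations and three incubation times, up to 48 h. Values are expressed as % of untreated control and are the average of three independent experiments run in triplicate.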

Data set [5] addresses T1, Melanocortin receptor 4. Briefly: Displacement of Eu-NDP-alpha-MSH from human MC4R expressed in HEK293 cells by time resolved fluorescence binding assay relative to multimer 1M. In kind it is cell-based. In short, it runs like this:
(§2)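 Competition binding on HEK293 cells transfected to overexpress MC4R, against europium-labelled NDP-α-MSH tracer, read by time-resolved fluorescence. IC50 values are averaged from four experiments run in quadruplicate. Relative potency is expressed against the monovalent ligand.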

Data set [6] deals with HEK293. Briefly: Cytotoxicity against human HEK293 cells assessed as cell viability at 1 uM upto 48 hrs. In kind it is cell-based. The following applies: hek293, 48 h. In short, it runs like this:
as §1

Data set [7] addresses T1, Melanocortin receptor 4. Briefly: Displacement of Eu-NDP-alpha-MSH from human MC4R expressed in HEK293 cells by time resolved fluorescence binding assay. It is filed as cell-based. In short, it runs like this: as §2

SMILES strings stand for the structures. Calls of active or inactive are those of the source. No cut-off for these calls is given here.

T1 sequence (P32245 whole entry): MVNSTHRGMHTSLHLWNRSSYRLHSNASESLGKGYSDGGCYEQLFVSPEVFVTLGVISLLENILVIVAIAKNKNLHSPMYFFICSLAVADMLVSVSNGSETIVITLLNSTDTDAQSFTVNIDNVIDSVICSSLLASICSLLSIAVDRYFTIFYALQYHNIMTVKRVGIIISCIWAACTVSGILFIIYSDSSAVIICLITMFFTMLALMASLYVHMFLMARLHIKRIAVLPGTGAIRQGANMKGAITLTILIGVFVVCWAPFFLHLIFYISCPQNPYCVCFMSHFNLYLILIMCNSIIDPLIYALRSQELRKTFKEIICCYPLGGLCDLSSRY

On to `CCCC[C@H](NC(=O)[C@H](CO)NC(=O)[C@H](Cc1ccc(O)cc1)NC(=O)[C@H](CO)NC(C)=O)C(=O)N[C@@H](CCC(=O)O)C(=O)N[C@@H](Cc1cnc[nH]1)C(=O)N[C@H](Cc1ccccc1)C(=O)N[C@@H](CCCNC(=N)N)C(=O)N[C@@H](Cc1c[nH]c2ccccc12)C(=O)NCC(=O)N[C@@H](CCCCNC(=O)CCCCC[N+]1=C(/C=C/C=C/C=C2/N(C)c3ccccc3C2(C)C)C(C)(C)c2ccccc21)C(=O)N1CCC[C@H]1C(=O)N[C@H](C(N)=O)C(C)C`, for which the Drug uptake entry with HEK293 [1] is “Not Active”; in the data set with HEK293 [2], “Active”.
For the compound `CC(=O)NCC(=O)NC(CCCNC(=O)CCNC(=O)C(CCCNC(=O)Cn1cc(CCC(=O)N[C@@H](Cc2cnc[nH]2)C(=O)N[C@H](Cc2ccccc2)C(=O)N[C@@H](CCCNC(=N)N)C(=O)N[C@@H](Cc2c[nH]c3ccccc23)C(N)=O)nn1)(CCCNC(=O)Cn1cc(CCC(=O)N[C@@H](Cc2cnc[nH]2)C(=O)N[C@H](Cc2ccccc2)C(=O)N[C@@H](CCCNC(=N)N)C(=O)N[C@@H](Cc2c[nH]c3ccccc23)C(N)=O)nn1)NC(=O)CNC(=O)Cn1cc(CCC(=O)N[C@@H](Cc2cnc[nH]2)C(=O)N[C@H](Cc2ccccc2)C(=O)N[C@@H](CCCNC(=N)N)C(=O)N[C@@H](Cc2c[nH]c3ccccc23)C(N)=O)nn1)(CCCNC(=O)CCNC(=O)C(CCCNC(=O)Cn1cc(CCC(=O)N[C@@H](Cc2cnc[nH]2)C(=O)N[C@H](Cc2ccccc2)C(=O)N[C@@H](CCCNC(=N)N)C(=O)N[C@@H](Cc2c[nH]c3ccccc23)C(N)=O)nn1)(CCCNC(=O)Cn1cc(CCC(=O)N[C@@H](Cc2cnc[nH]2)C(=O)N[C@H](Cc2ccccc2)C(=O)N[C@@H](CCCNC(=N)N)C(=O)N[C@@H](Cc2c[nH]c3ccccc23)C(N)=O)nn1)NC(=O)CNC(=O)Cn1cc(CCC(=O)N[C@@H](Cc2cnc[nH]2)C(=O)N[C@H](Cc2ccccc2)C(=O)N[C@@H](CCCNC(=N)N)C(=O)N[C@@H](Cc2c[nH]c3ccccc23)C(N)=O)nn1)C(=O)NCCC(=O)N[C@H](CCCNC(=N)N)C(=O)N[C@@H](CCCNC(=N)N)C(=O)N[C@H](CCCNC(=N)N)C(=O)N[C@@H](CCCCNC(=O)CCCCC[N+]1=C(/C=C/C=C/C=C2/N(C)c3ccccc3C2(C)C)C(C)(C)c2ccccc21)C(N)=O` (stereo not given in full), the Drug uptake entry with HEK293 [1] is listed as “Not Active”; in the data set with HEK293 [2], “Active”.
With `CC(=O)NCC(=O)NC(CCCNC(=O)CCNC(=O)C(CCCNC(=O)Cn1cc(CCC(=O)N[C@@H](Cc2cnc[nH]2)C(=O)N[C@H](Cc2ccccc2)C(=O)N[C@@H](CCCNC(=N)N)C(=O)N[C@@H](Cc2c[nH]c3ccccc23)C(N)=O)nn1)(CCCNC(=O)Cn1cc(CCC(=O)N[C@@H](Cc2cnc[nH]2)C(=O)N[C@H](Cc2ccccc2)C(=O)N[C@@H](CCCNC(=N)N)C(=O)N[C@@H](Cc2c[nH]c3ccccc23)C(N)=O)nn1)NC(=O)CNC(=O)Cn1cc(CCC(=O)N[C@@H](Cc2cnc[nH]2)C(=O)N[C@H](Cc2ccccc2)C(=O)N[C@@H](CCCNC(=N)N)C(=O)N[C@@H](Cc2c[nH]c3ccccc23)C(N)=O)nn1)(CCCNC(=O)CCNC(=O)C(CCCNC(=O)Cn1cc(CCC(=O)N[C@@H](Cc2cnc[nH]2)C(=O)N[C@H](Cc2ccccc2)C(=O)N[C@@H](CCCNC(=N)N)C(=O)N[C@@H](Cc2c[nH]c3ccccc23)C(N)=O)nn1)(CCCNC(=O)Cn1cc(CCC(=O)N[C@@H](Cc2cnc[nH]2)C(=O)N[C@H](Cc2ccccc2)C(=O)N[C@@H](CCCNC(=N)N)C(=O)N[C@@H](Cc2c[nH]c3ccccc23)C(N)=O)nn1)NC(=O)CNC(=O)Cn1cc(CCC(=O)N[C@@H](Cc2cnc[nH]2)C(=O)N[C@H](Cc2ccccc2)C(=O)N[C@@H](CCCNC(=N)N)C(=O)N[C@@H](Cc2c[nH]c3ccccc23)C(N)=O)nn1)C(=O)NCCC(N)=O` (stereo not given in full), the result at Melanocortin receptor 4 [3] was Active. Also, the Activity result in the data set with HEK293 [4] and in the data set on HEK293 [6] was “Non-toxic” throughout. Further, the fold change (FC) on Melanocortin receptor 4 [5] was 104.
Regarding `N=C(N)NCCC[C@H](NC(=O)[C@@H](Cc1ccccc1)NC(=O)[C@H](Cc1cnc[nH]1)NC(=O)CCc1cn(CC(=O)NCC(=O)NC(CCCNC(=O)Cn2cc(CCC(=O)N[C@@H](Cc3cnc[nH]3)C(=O)N[C@H](Cc3ccccc3)C(=O)N[C@@H](CCCN=C(N)N)C(=O)N[C@@H](Cc3c[nH]c4ccccc34)C(N)=O)nn2)(CCCNC(=O)Cn2cc(CCC(=O)N[C@@H](Cc3cnc[nH]3)C(=O)N[C@H](Cc3ccccc3)C(=O)N[C@@H](CCCN=C(N)N)C(=O)N[C@@H](Cc3c[nH]c4ccccc34)C(N)=O)nn2)C(=O)NCCC(N)=O)nn1)C(=O)N[C@@H](Cc1c[nH]c2ccccc12)C(N)=O`, the Activity result with HEK293 [4] and with HEK293 [6] was “Non-toxic” in each case.
`CC(=O)NCCCC(CCCNC(C)=O)(NC(=O)CNC(=O)Cn1cc(CCC(=O)N[C@@H](Cc2cnc[nH]2)C(=O)N[C@H](Cc2ccccc2)C(=O)N[C@@H](CCCN=C(N)N)C(=O)N[C@@H](Cc2c[nH]c3ccccc23)C(=O)O)nn1)C(=O)NCCC(N)=O` registered an IC50 on Melanocortin receptor 4 [7] of 4.9 µM.
`N=C(N)NCCC[C@H](NC(=O)[C@@H](Cc1ccccc1)NC(=O)[C@H](Cc1cnc[nH]1)NC(=O)CCc1cn(CC(=O)NCCCC(CCCNC(=O)Cn2cc(CCC(=O)N[C@@H](Cc3cnc[nH]3)C(=O)N[C@H](Cc3ccccc3)C(=O)N[C@@H](CCCNC(=N)N)C(=O)N[C@@H](Cc3c[nH]c4ccccc34)C(N)=O)nn2)(NC(=O)CNC(=O)Cn2cc(CCC(=O)N[C@@H](Cc3cnc[nH]3)C(=O)N[C@H](Cc3ccccc3)C(=O)N[C@@H](CCCNC(=N)N)C(=O)N[C@@H](Cc3c[nH]c4ccccc34)C(N)=O)nn2)C(=O)NCCC(N)=O)nn1)C(=O)N[C@@H](Cc1c[nH]c2ccccc12)C(N)=O` (stereo not given in full): the result at Melanocortin receptor 4 [3] was Active. This compound also showed a fold change (FC) on Melanocortin receptor 4 [5] of 350.
On to `CN1/C(=C/C=C/C=C/C2=[N+](CCCCCC(=O)NCCCC[C@H](NC(=O)[C@@H](CCCNC(=N)N)NC(=O)[C@H](CCCNC(=N)N)NC(=O)[C@@H](CCCNC(=N)N)NC(=O)CCNC(=O)C(CCCNC(=O)Cn3cc(CCC(=O)N[C@@H](Cc4cnc[nH]4)C(=O)N[C@H](Cc4ccccc4)C(=O)N[C@@H](CCCNC(=N)N)C(=O)N[C@@H](Cc4c[nH]c5ccccc45)C(N)=O)nn3)(CCCNC(=O)Cn3cc(CCC(=O)N[C@@H](Cc4cnc[nH]4)C(=O)N[C@H](Cc4ccccc4)C(=O)N[C@@H](CCCNC(=N)N)C(=O)N[C@@H](Cc4c[nH]c5ccccc45)C(N)=O)nn3)NC(=O)CNC(=O)Cn3cc(CCC(=O)N[C@@H](Cc4cnc[nH]4)C(=O)N[C@H](Cc4ccccc4)C(=O)N[C@@H](CCCNC(=N)N)C(=O)N[C@@H](Cc4c[nH]c5ccccc45)C(N)=O)nn3)C(N)=O)c3ccccc3C2(C)C)C(C)(C)c2ccccc21` (stereo not given in full), for which the Drug uptake entry in the data set with HEK293 [1] is listed as “Not Active”; in the data set on HEK293 [2], “Active”.

What is called IC50 is the concentration that gives 50% inhibition. Low values mean greater potency, high ones weaker potency.

The record behind these values is ChEMBL document CHEMBL2331152, “Multivalent Interactions: Synthesis and Evaluation of Melanotropin Multimers - Tools for Melanoma Targeting” (ACS Med Chem Lett, 2013).
